Experimental data taken from ChEMBL document CHEMBL1150387, “Development and experimental validation of a docking strategy for the generation of kinase-targeted libraries” (J Med Chem, 2008).

What was measured:
[1] = target: Serine/threonine-protein kinase Chk2 (Homo sapiens) (UniProt O96017); assay: Inhibition of CHK2 at 10 uM by HTRF assay relative to control
Summary of the method: (§1)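 HTRF kinase assay, one panel of kinases. Inhibitor stock 50 µM in 100% DMSO; tested at 10 µM. ATP and substrate at final levels near Km. Final buffer: 50 mM Hepes/NaOH pH 7.4, 40 µM Na3VO4, 0.005% Tween-20, 1 mM DTT, MnCl2 or MgCl2 at kinase-dependent levels. Started by adding ATP/substrate. Reaction run at room temperature, time varied by kinase. Detection mix in 50 mM Hepes pH 7.4, 0.1% BSA, 150 mM KF, incubated ≥1 h at room temperature. Activity expressed as % of uninhibited control; n=2.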

[2] = target: Mitogen-activated protein kinase 8 (Homo sapiens) (UniProt P45983); assay: Inhibition of JNK1 at 10 uM by HTRF assay relative to control; summary of the method: as §1
[3] = target: Mitogen-activated protein kinase 14 (Homo sapiens) (UniProt Q16539); assay: Inhibition of p38alpha at 10 uM by HTRF assay relative to control; summary of the method: as §1
[4] = target: Tyrosine-protein kinase ABL1 (Homo sapiens) (UniProt P00519); assay: Inhibition of Abl at 10 uM by HTRF assay relative to control; summary of the method: as §1
[5] = target: RAC-alpha serine/threonine-protein kinase (Homo sapiens) (UniProt P31749); assay: Inhibition of AKT1/PKBalpha at 10 uM by HTRF assay relative to control; summary of the method: as §1
[6] = target: Focal adhesion kinase 1 (Homo sapiens) (UniProt Q05397); assay: Inhibition of FAK at 10 uM by HTRF assay relative to control; summary of the method: as §1
[7] = target: Rho-associated protein kinase 2 (Homo sapiens) (UniProt O75116); assay: Inhibition of ROCK2 at 10 uM by HTRF assay relative to control; summary of the method: as §1
[8] = target: T1, Serine/threonine-protein kinase Chk1 (Homo sapiens) (UniProt O14757); assay: Inhibition of CHK1 at 10 uM by HTRF assay relative to control; summary of the method: as §1
T1 sequence (whole entry): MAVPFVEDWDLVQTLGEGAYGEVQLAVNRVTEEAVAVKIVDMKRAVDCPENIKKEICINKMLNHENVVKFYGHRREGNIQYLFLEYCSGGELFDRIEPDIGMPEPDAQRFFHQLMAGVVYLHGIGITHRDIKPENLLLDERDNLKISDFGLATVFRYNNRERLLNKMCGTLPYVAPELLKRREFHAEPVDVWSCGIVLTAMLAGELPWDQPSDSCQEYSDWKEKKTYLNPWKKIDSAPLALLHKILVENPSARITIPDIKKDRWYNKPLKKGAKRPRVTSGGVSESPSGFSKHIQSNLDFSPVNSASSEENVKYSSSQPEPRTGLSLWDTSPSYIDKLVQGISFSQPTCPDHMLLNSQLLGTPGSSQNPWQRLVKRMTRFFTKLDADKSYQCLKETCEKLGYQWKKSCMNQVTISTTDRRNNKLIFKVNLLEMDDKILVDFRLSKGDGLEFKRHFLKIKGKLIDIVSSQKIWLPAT

[9] = target: T2, Calcium/calmodulin-dependent protein kinase type IV (Homo sapiens) (UniProt Q16566); assay: Inhibition of CaMK4 at 10 uM by HTRF assay relative to control; summary of the method: as §1
T2 sequence (whole entry): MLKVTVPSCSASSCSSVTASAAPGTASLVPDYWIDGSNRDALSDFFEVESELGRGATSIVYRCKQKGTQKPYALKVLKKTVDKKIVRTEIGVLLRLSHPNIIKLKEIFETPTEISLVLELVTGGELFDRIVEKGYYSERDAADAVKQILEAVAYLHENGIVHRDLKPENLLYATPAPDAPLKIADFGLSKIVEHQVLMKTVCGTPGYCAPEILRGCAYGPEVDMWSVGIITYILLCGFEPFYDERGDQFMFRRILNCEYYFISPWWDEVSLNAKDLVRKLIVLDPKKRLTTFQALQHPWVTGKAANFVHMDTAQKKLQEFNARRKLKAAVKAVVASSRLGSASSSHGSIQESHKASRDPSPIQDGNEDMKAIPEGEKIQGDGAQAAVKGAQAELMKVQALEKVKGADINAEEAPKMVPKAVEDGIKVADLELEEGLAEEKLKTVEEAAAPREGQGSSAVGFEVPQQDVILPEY

[10] = target: Epidermal growth factor receptor (Homo sapiens) (UniProt P00533); assay: Inhibition of EGFR at 10 uM by HTRF assay relative to control; summary of the method: as §1
[11] = target: MAP kinase-activated protein kinase 2 (Homo sapiens) (UniProt P49137); assay: Inhibition of MAPKAPK2 at 10 uM by HTRF assay relative to control; summary of the method: as §1
[12] = target: Vascular endothelial growth factor receptor 1 (Homo sapiens) (UniProt P17948); assay: Inhibition of FLT1 at 10 uM by HTRF assay relative to control; summary of the method: as §1
[13] = target: Cyclin-dependent kinase 1 (Homo sapiens) (UniProt P06493); assay: Inhibition of CDK1 at 10 uM by HTRF assay relative to control; summary of the method: as §1
[14] = target: Vascular endothelial growth factor receptor 2 (Homo sapiens) (UniProt P35968); assay: Inhibition of KDR at 10 uM by HTRF assay relative to control; summary of the method: as §1
[15] = target: T3, Mitogen-activated protein kinase 12 (Homo sapiens) (UniProt P53778); assay: Inhibition of p38-gamma at 10 uM by HTRF assay relative to control; summary of the method: as §1
T3 sequence (whole entry): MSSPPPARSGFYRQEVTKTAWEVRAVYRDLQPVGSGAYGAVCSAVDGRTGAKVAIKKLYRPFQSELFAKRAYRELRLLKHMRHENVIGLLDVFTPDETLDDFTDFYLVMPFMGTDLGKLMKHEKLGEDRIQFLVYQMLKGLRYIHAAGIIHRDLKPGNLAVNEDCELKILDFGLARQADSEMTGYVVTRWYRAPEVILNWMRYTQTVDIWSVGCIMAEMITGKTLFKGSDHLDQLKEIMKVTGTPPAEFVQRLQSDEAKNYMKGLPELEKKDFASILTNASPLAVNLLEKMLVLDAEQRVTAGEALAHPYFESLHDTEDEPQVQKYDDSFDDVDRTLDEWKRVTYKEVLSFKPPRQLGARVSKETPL

[16] = target: Cyclin-dependent kinase 2 (Homo sapiens) (UniProt P24941); assay: Inhibition of CDK2 at 10 uM by HTRF assay relative to control; summary of the method: as §1

Sequence of Mitogen-activated protein kinase 8 (Homo sapiens) (P45983 whole entry): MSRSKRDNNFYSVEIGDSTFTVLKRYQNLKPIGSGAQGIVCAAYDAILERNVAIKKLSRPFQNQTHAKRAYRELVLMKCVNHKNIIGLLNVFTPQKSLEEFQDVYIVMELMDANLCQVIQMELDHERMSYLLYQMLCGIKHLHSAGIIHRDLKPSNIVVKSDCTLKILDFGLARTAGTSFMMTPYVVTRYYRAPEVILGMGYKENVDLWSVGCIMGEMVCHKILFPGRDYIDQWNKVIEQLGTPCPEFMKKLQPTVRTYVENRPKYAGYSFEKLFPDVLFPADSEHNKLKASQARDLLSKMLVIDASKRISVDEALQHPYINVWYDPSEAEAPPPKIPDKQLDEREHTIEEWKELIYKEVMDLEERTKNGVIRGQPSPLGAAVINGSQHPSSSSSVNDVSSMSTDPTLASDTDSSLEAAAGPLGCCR
Sequence of Tyrosine-protein kinase ABL1 (Homo sapiens) (P00519 whole entry): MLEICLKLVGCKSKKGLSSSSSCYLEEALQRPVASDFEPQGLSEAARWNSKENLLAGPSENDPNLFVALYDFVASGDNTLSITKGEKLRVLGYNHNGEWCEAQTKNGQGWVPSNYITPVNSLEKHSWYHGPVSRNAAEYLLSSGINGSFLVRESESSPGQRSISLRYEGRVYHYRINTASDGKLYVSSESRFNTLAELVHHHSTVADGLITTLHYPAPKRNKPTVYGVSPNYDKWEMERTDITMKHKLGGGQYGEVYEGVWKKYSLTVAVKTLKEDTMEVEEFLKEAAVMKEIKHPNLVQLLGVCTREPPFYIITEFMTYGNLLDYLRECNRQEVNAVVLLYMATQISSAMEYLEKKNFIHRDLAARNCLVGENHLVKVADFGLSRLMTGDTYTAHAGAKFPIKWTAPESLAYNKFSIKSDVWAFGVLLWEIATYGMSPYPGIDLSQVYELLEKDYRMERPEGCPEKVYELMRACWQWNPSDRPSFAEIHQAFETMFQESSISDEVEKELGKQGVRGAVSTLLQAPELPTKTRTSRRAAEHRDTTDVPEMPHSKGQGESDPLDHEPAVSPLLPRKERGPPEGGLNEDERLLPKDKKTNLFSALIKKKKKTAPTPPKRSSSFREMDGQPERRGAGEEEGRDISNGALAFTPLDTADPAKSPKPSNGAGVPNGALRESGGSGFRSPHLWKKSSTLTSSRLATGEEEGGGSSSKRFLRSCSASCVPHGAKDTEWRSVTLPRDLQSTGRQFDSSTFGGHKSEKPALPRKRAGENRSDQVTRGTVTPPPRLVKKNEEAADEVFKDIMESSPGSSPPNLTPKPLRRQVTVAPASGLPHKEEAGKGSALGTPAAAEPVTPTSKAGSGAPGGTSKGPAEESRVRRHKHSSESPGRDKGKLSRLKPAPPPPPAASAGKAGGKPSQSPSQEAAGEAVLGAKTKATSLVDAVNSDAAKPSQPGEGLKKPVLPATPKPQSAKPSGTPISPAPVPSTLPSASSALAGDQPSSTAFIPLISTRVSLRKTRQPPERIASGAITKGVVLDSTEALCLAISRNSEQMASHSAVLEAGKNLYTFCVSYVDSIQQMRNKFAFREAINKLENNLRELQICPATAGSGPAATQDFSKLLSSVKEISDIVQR
Sequence of Epidermal growth factor receptor (Homo sapiens) (P00533 whole entry): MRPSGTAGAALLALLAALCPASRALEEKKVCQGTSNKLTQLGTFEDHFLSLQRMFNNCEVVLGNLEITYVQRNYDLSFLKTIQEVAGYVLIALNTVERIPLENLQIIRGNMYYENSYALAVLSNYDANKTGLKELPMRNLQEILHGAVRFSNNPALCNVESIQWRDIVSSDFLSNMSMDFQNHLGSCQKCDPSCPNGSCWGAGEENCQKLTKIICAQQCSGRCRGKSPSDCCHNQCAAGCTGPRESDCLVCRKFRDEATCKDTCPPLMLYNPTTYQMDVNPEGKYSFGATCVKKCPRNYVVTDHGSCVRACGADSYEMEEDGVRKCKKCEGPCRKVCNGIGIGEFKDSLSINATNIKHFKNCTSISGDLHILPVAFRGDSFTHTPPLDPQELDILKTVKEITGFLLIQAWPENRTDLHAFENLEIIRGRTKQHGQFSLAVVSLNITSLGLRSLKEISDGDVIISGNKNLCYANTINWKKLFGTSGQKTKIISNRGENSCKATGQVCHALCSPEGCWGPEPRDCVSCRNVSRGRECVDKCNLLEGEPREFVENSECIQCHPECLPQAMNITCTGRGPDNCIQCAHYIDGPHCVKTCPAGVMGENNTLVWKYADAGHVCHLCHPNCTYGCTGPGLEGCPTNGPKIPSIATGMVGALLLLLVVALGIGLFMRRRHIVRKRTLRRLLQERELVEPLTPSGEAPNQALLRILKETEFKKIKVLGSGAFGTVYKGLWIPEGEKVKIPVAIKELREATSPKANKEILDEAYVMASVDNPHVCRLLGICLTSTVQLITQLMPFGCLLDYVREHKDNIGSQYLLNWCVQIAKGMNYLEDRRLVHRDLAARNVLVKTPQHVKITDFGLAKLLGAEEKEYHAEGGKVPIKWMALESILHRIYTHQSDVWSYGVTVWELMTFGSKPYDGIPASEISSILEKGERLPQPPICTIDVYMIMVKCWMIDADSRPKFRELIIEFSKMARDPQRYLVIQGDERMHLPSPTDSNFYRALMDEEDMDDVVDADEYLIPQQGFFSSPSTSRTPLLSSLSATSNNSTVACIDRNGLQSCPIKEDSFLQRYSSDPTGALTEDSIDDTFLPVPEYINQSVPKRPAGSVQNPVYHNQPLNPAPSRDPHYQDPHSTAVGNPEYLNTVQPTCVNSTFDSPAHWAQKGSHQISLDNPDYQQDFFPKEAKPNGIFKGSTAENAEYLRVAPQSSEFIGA
Sequence of Mitogen-activated protein kinase 14 (Homo sapiens) (Q16539 whole entry): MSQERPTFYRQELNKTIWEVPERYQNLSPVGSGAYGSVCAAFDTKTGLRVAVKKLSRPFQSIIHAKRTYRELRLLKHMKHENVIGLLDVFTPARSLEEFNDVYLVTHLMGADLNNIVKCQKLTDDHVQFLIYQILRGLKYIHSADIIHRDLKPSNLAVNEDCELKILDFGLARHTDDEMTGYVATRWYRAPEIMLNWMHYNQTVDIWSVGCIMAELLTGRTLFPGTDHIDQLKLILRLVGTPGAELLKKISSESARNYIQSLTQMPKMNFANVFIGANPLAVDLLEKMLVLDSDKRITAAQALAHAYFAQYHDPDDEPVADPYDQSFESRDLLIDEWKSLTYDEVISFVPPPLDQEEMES
Sequence of RAC-alpha serine/threonine-protein kinase (Homo sapiens) (P31749 whole entry): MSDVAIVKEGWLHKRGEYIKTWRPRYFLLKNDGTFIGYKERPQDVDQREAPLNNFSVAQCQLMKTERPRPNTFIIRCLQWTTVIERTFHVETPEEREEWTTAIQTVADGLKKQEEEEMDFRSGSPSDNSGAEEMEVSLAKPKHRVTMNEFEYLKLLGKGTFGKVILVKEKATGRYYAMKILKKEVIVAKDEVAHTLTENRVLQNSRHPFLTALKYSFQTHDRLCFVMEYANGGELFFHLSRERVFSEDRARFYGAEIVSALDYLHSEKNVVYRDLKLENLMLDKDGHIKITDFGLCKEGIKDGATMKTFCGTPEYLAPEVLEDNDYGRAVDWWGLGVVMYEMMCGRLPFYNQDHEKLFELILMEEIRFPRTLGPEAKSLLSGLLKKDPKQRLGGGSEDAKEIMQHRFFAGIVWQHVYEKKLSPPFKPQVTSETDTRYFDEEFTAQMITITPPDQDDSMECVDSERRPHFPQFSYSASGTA
Sequence of MAP kinase-activated protein kinase 2 (Homo sapiens) (P49137 whole entry, looked up): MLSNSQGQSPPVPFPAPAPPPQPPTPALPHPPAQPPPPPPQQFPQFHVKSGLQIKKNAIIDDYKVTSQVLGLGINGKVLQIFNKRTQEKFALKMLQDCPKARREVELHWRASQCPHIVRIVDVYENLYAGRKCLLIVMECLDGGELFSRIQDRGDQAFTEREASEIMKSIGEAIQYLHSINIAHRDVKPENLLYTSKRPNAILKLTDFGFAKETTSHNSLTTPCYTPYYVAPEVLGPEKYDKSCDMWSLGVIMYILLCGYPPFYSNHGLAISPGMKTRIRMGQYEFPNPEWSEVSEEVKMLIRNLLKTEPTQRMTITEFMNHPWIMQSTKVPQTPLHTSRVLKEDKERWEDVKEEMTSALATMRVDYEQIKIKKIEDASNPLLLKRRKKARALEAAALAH
Sequence of Serine/threonine-protein kinase Chk2 (Homo sapiens) (O96017 whole entry): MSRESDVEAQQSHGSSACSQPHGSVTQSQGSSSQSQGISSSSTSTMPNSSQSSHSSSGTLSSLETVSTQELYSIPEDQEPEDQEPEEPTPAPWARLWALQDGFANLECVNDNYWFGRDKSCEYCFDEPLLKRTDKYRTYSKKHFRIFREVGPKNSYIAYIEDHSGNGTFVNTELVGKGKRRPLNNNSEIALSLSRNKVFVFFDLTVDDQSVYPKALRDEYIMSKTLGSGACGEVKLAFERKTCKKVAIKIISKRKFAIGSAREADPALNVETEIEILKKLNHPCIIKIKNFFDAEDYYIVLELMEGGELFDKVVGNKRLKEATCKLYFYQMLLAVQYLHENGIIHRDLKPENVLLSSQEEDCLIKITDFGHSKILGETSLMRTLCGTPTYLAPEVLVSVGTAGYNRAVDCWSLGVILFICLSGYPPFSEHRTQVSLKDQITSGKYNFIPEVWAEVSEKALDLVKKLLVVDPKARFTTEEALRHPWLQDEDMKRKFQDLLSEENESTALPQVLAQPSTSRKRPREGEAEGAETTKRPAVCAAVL
Sequence of Cyclin-dependent kinase 1 (Homo sapiens) (P06493 whole entry, looked up): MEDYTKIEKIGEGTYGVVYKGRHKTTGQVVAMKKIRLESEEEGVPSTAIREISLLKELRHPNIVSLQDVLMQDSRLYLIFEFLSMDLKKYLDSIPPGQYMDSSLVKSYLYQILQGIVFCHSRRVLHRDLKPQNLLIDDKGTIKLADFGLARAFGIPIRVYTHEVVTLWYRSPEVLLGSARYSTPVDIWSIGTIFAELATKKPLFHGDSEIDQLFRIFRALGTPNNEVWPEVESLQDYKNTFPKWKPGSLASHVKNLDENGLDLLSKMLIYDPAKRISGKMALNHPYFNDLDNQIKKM

| inhibition [1] | inhibition [2] | inhibition [3] | inhibition [4] | inhibition [5] | inhibition [6] | inhibition [7] | inhibition [8] | inhibition [9] | inhibition [10] | inhibition [11] | inhibition [12] | inhibition [13] | inhibition [14] | inhibition [15] | inhibition [16] | SMILES |
| --- | --- | --- | --- | --- | --- | --- | --- | --- | --- | --- | --- | --- | --- | --- | --- | --- |
| 0% | 0% | 5% | 49% | 2% | 6% | 0% | 6% | 0% | 97% | 0% | 3% | 0% | 31% | 1% | 21% | Cc1cccc(N(C)c2cc(Nc3cccc(C(=O)N(C)CCc4ccccn4)c3)ncn2)c1 |
| 0% | 49% | 3% | 38% | 0% | 99% | 5% | 5% | 0% | 8% | 0% | 34% | 1% | 81% | 2% | 28% | Cc1cccc(Nc2nccc(Nc3cccc(C(=O)N(C)CCc4ccccn4)c3)n2)c1 |
| 0% | 24% | 20% | 71% | 0% | 15% | 0% | 0% | 0% | 100% | 0% | 0% | 0% | 26% | 2% | 12% | Cc1cccc(N(C)c2cc(Nc3cccc(C(=O)NCCCn4ccnc4)c3)ncn2)c1 |
| 0% | 0% | 0% | 0% | 0% | 4% | 0% | 6% | 0% | 0% | 4% | 12% | 0% | 5% | 2% | 9% | CN(C)CC(C)(C)CNC(=O)[C@@H]1CCCN1c1nccc(Nc2ccccc2)n1 |
| 4% | 19% | 5% | 8% | 1% | 11% | 2% | 9% | 0% | 36% | 0% | 15% | 0% | 7% | 3% | 1% | COc1cccc(Nc2cc(Nc3cccc(C(=O)N(C)CCc4ccccn4)c3)nc(N)n2)c1 |
| 0% | 9% | 6% | 6% | 0% | 5% | 0% | 4% | 0% | 0% | 0% | 0% | 0% | 3% | 3% | 10% | Cc1cccc(N(C)c2cc(N3CCN(C(=O)Cc4c[nH]c5ccccc45)CC3)ncn2)c1 |
| 1% | 0% | 1% | 11% | 2% | 0% | 1% | 2% | 0% | 0% | 4% | 0% | 0% | 6% | 2% | 2% | O=C(NC1Cc2ccccc2C1)c1cccc(Nc2ccnc(N3CCN(c4ccccc4)CC3)n2)c1 |
| 0% | 3% | 10% | 1% | 2% | 1% | 0% | 5% | 0% | 0% | 1% | 0% | 0% | 11% | 2% | 16% | Clc1ccc2sc(CN3CCN(c4ncnc5c4CN(Cc4ccccc4)CC5)CC3)cc2c1 |
| 6% | 7% | 6% | 10% | 0% | 1% | 0% | 5% | 0% | 0% | 2% | 0% | 8% | 0% | 0% | 5% | O=C(c1nc(SCc2ccc(Cl)cc2)n2ccccc12)N1CCN(c2cc(Nc3cccc(Br)c3)ncn2)CC1 |
| 27% | 97% | 23% | 96% | 0% | 97% | 29% | 7% | 16% | 16% | 0% | 39% | 5% | 89% | 9% | 24% | CN(C)CC(C)(C)CNC(=O)c1cccc(Nc2nccc(Nc3ccc4ncsc4c3)n2)c1 |
| 5% | 0% | 3% | 3% | 0% | 0% | 0% | 0% | 0% | 0% | 0% | 0% | 0% | 1% | 0% | 9% | O=C(CN1CCN(c2ncnc3c2CN(Cc2ccccc2)CC3)CC1)Nc1cc(F)ccc1F |
| 3% | 13% | 0% | 0% | 1% | 0% | 0% | 3% | 0% | 0% | 0% | 7% | 0% | 18% | 7% | 2% | Cc1cccc(Oc2ccnc(N3CCN(C(=O)c4c(C)noc4C)CC3)n2)c1 |
| 2% | 9% | 1% | 2% | 5% | 4% | 1% | 0% | 0% | 0% | 0% | 0% | 0% | 3% | 2% | 0% | Cc1cccc(CN2CCN(c3cc(N(C)c4cccc(C)c4)ncn3)CC2)c1 |
| 0% | 28% | 37% | 31% | 0% | 12% | 13% | 4% | 0% | 100% | 0% | 32% | 1% | 22% | 0% | 15% | O=C(NCc1ccncc1)c1cccc(Nc2cc(Nc3cccc(Br)c3)ncn2)c1 |
| 3% | 5% | 7% | 10% | 0% | 6% | 0% | 1% | 0% | 0% | 1% | 0% | 0% | 5% | 0% | 6% | COC(=O)C(CO)NC(=O)[C@@H]1CCCN1c1nccc(Oc2cccc(C)c2)n1 (stereo partly specified) |
| 0% | 0% | 8% | 0% | 0% | 3% | 1% | 1% | 0% | 0% | 0% | 0% | 0% | 17% | 0% | 14% | Nc1nc(N2CCOCC2)cc(N2CCC(C(=O)NCc3cccs3)CC2)n1 |
